Results from different studies.
Compare with care: the assays were run in different laboratories.

| SMILES | host | sample | route | dose | setting | Cmax |
| --- | --- | --- | --- | --- | --- | --- |
| NCc1ccc(-c2nn(Cc3ccccc3)c3ccccc23)o1 | male CD-1 mouse | plasma | intraperitoneal | 30 mg/kg | – | 4030 ng/mL |
| CC(C)(C)c1sc2ncnc(Oc3c(F)cccc3OC(F)(F)F)c2c1-c1ccc(Cl)cc1 | mouse | plasma | oral | 30 mg/kg | single dose | 10300 ng/mL |
| Cc1ncsc1-c1ccc([C@H](CC(=O)N2CCN(c3ccc(C#Cc4ccc(C(=O)N5CCC(n6cc(-c7ccc8c(c7)CCN8C(=O)Cc7cccc(OC(F)(F)F)c7)c7c(N)ncnc76)CC5)cc4)cn3)CC2)NC(=O)[C@@H]2C[C@@H](O)CN2C(=O)[C@@H](NC(=O)C2(F)CC2)C(C)(C)C)cc1 | male C57BL/6 mouse | plasma | intravenous | 1 mg/kg | – | 19600 ng/mL |
| Cc1cc(-c2ccnc3[nH]cc(F)c23)cc(F)c1[C@@]1(O)[C@H](C)CN(C(=O)CN)C[C@@H]1C | male CD-1 mouse | plasma | intravenous | 1 mg/kg | – | 1980 ng/mL |
| O=C1CCC(N2Cc3cc(C4CCN(Cc5ccccc5)CC4)ccc3C2=O)C(=O)N1 (stereo not drawn) | male CD-1 mouse | plasma | oral | 3 mg/kg | – | 273 ng/mL |
| NCc1cc2c(cc1F)C(=O)N(C1CCC(=O)NC1=O)C2 (stereo not drawn) | male CD-1 mouse | plasma | oral | 10 mg/kg | – | 97.2 ng/mL |
| CCOC(=O)c1c(NC(=O)CNC(C)C)sc2c1CCCCC2 | male mouse | plasma | intraperitoneal | 100 mg/kg | single dose | 6340 ng/mL |
| COC1=CC(c2ccc[nH]2)=N/C1=C\c1[nH]c(Cc2ccc(OC(F)(F)F)cc2)cc1Cc1ccc(OC(F)(F)F)cc1 | male CD-1 mouse | plasma | oral | 40 mg/kg | single dose | 3950 ng/mL |
| Cc1ccc(N(c2ccc(NC(=O)CN(C)c3ccccc3N3CCCC3=O)cc2)C(C)C)cc1 | male CD-1 mouse | plasma | oral | 20 mg/kg | – | 1000 ng/mL |
| Cc1cc(-c2ccnc3[nH]cc(F)c23)cc(F)c1[C@@]1(O)[C@H](C)CN(C2CCS(=O)(=O)CC2)C[C@@H]1C | male CD-1 mouse | plasma | oral | 3 mg/kg | – | 750 ng/mL |
| NCc1ccc(-c2nn(Cc3ccncc3)c3ccccc23)o1 | male CD-1 mouse | plasma | oral | 10 mg/kg | – | 168 ng/mL |
| COC1=CC(c2ccc[nH]2)=N/C1=C\c1cc(Cc2ccc(OC(F)(F)F)cc2)c(C)[nH]1.Cl | male CD-1 mouse | plasma | oral | 40 mg/kg | single dose | 161 ng/mL |
| C=CCn1c(=O)c2cnc(Nc3ccc(N4CCN(C)CC4)cc3)nc2n1-c1ccc2c(n1)[C@@](O)(CC)CC2 | mouse | plasma | oral | 60 mg/kg | – | 10.5 µM |
| OCc1ccc(-c2nn(Cc3ccccc3)c3ccccc23)o1 | male CD-1 mouse | plasma | intraperitoneal | 30 mg/kg | – | 5540 ng/mL |
| Cc1nc2ccc(OCc3ccc(C(F)(F)F)cc3)cc2[nH]1 | male BALB/c mouse | plasma | intravenous | 1 mg/kg | – | 4540 ng/mL |
| CN(C)C(=O)c1cc2cnc(Nc3ccc(-c4ccc5c(=O)cc(N6CCOCC6)oc5c4)cc3)nc2n1C1CCCC1.Cl | BALB/c mouse | plasma | intravenous | 2 mg/kg | – | 3690 ng/mL |
| COc1cc(C2C3=C(COC3=O)N(CCO)c3cc4c(cc32)CCC4)cc(OC)c1OC (stereo not drawn) | female C57BL/6 mouse | plasma | intraperitoneal | 50 mg/kg | – | 1040 ng/mL |
| C[C@@H](CN1CCC(n2c(=O)[nH]c3cc(Cl)ccc32)CC1)NC(=O)c1ccc2ccccc2c1 | male CD-1 mouse | brain | intravenous | 1 mg/kg | single dose | 0.236 ng/mL |
| Cc1ccc(OCC(=O)N[C@@H](Cc2c[nH]c3ccccc23)C(=O)OC(C)C)cc1 | male Sprague-Dawley mouse | plasma | intravenous | 10 mg/kg | – | 1840 ng/mL |
| Cc1ncsc1-c1ccc([C@H](CC(=O)N2CC3(C2)CN(c2ccc(C#Cc4ccc(C(=O)N5CCC(n6cc(-c7ccc8c(c7)CCN8C(=O)Cc7cccc(OC(F)(F)F)c7)c7c(N)ncnc76)CC5)cc4)cn2)C3)NC(=O)[C@@H]2C[C@@H](O)CN2C(=O)[C@@H](NC(=O)C2(F)CC2)C(C)(C)C)cc1 | male C57BL/6 mouse | plasma | intravenous | 1 mg/kg | – | 19000 ng/mL |
| OCc1nc2ccc(NCc3ccc(C(F)(F)F)cc3)cc2[nH]1 | male BALB/c mouse | plasma | oral | 10 mg/kg | – | 1790 ng/mL |
